# A selection: hits, their analogues and other compounds. The true share with any hit is near 2.5%.
# SENP7 inh: SENP7 protease inhibition. recombinant SENP7, Z-RLRGG-aminoluciferin luminescence, 40 min. AID 434973. actives 1.5% (n = 330,000). Q9BQF6. inhibition, % at 5 µM;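 active = inhibition above about 50% at the single test dose, limit read from the data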;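 note: plate controls were DMSO with enzyme for no effect and no enzyme buffer wells for full effect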
# Target sequence (Q9BQF6 706-1050 limits assumed): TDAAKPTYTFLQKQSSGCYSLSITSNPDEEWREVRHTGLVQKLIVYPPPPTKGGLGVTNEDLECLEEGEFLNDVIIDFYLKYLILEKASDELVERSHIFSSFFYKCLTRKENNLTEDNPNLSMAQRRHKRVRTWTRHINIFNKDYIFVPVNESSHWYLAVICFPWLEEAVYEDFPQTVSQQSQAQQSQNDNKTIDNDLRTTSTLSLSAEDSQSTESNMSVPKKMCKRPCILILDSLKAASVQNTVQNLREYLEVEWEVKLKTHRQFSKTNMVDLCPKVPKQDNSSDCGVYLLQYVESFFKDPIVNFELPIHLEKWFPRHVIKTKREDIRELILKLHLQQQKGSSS
# SENP8 block-1: inhibitors of human SENP8 protease; Q96LD8; inhibition, % at 20 µM; AID 602440; recombinant SENP8, Nedd8 substrate fluorescence; actives 0.64% (n = 360,000); in the data active = inhibition mostly above about 40%, no sharp cut-off; inactive = mostly below about 27%
# Target sequence (Q96LD8 whole entry, looked up): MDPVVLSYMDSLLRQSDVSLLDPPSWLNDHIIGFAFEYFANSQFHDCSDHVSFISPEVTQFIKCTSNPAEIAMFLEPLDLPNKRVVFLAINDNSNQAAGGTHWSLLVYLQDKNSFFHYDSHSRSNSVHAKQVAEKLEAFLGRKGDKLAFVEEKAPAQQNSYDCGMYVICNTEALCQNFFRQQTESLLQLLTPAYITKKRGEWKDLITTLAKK
# SENP6 block: inhibitors of human SENP6 protease. Recombinant SENP6 catalytic domain, aminoluciferin luminescence. actives 1.8% (n = 330,000). inhibition, % at 10 µM;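 active = inhibition above about 50% at the single tested dose, limit read from the data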;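 note: plate controls were DMSO wells with enzyme for no effect and DMSO wells lacking enzyme for full effect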
# SENP1 FRET inh: inhibitors of human SENP1 SUMO protease catalytic domain. AID 624204. inhibition, % at 10 µM. recombinant SENP1 catalytic domain, CyPet-SUMO1-YPet FRET cleavage. actives 0.21% (n = 360,000). Q9P0U3;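 active = inhibition at least 30% at 10 µM, raw YFP signal under a set limit, fluorescence ratio 0.5 to 1.5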;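 note: 0% = enzyme with DMSO and 100% = no enzyme wells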
#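 Material – human SENP1 catalytic domain · Input – SENP1 enzyme, 20 pM final · Compound dosing – single concentration of 10 µM compound, 0.5% DMSO final · Timing – enzyme reaction for 50 min at room temperature, dark · Measured by – FRET fluorescence in CFP and YFP emission channels · Control set – no-enzyme wells low, DMSO-plus-enzyme wells high control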
# SENP8 block-2: blocks the human protease SENP8. Q96LD8. purified SENP8, Z-RLRGG-aminoluciferin cleavage, luminescence. inhibition, % at 10 µM. actives 1.2% (n = 330,000); in the data active = inhibition above about 50%
# SENP8 conf: SENP8 (human) inhibition, single concentration confirmation; shares compounds with SENP8 block-1; actives 15% (n = 1,400); inhibition, % at 25 µM; purified SENP8, Nedd8-AMC/pro-Nedd8 cleavage fluorescence, 30 min; AID 624319; in the data active = inhibition mostly above about 39%, no sharp cut-off; inactive = mostly below about 34%
# Numbers without * were called inactive; . = no result shown; ! = not confirmed by another sample.
SMILES,SENP7 inh,SENP8 block-1,SENP6 block,SENP1 FRET inh,SENP8 block-2,SENP8 conf
CC1=NN(c2ccc(S(=O)(=O)O)cc2C)C(=O)C1,2,69*,6,2,-4,11
CCC(=O)Nc1nc2ccc(S(C)(=O)=O)cc2s1,-6,13,-16,0,3,.
O=C(O)CC(CC(=O)NCC(O)c1ccccc1)c1ccccc1 (stereo not given),-2,9,0,-2,2,.
COc1ccc(-c2noc(=O)n2Cc2ccccc2Cl)cc1,1,13,10,0,14,.
N#CC(c1ccc(Cl)nn1)c1ccccc1Cl (stereo not given),5,41*,-8,2,3,9
O=C(Cn1nc(Cc2ccncc2)c2ccccc2c1=O)N1CCc2ccccc2C1,10,84*,31,-3,12,94*
NCCNc1ccc(C(=O)N2c3ccccc3Sc3ccccc32)cc1[N+](=O)[O-],0,52*,-21,4,-18,21
O=C(CSc1ccc(Br)cc1)Nc1ccccc1Oc1ccccc1,0,50*,-19,3,-4,14
CC(C)(C)NC(=O)C1C(c2ccccc2)=Nc2ccccc2N1C(=O)c1ccc(C(F)(F)F)cc1 (stereo not given),.,6,.,1,.,.
CCOc1cc(CNc2ccc(OC)cc2)cc(Br)c1OCC(=O)NC(C)(C)C,2,47*,8,1,8,24
O=C(CCN1C(=O)C2C3C=CC(C4CC34)C2C1=O)Nc1ccc(Cl)cc1O (stereo not given),-6,10,-7,2,7,.
Nc1nc2nccc(-c3cccnc3)n2n1,6,-367,9,2,-3,.
Cc1[nH][nH]c(=O)c1C(c1cc(Br)ccc1O)c1c(C)[nH][nH]c1=O,4,42*,15,-3,4,39
CCOc1ccc(N=C(C)c2ccccc2O)cc1,4,42*,-20,0,-12,17
O=c1cc(-c2cccc([N+](=O)[O-])c2)[nH][nH]1,11,43*,5,4,1,-1
CC(C)C(=O)NS(=O)(=O)c1ccc(N)cc1,1,47*,1,2,-2,11
O=C(CCCCn1c(=O)c2ccccc2n(Cc2ccccc2F)c1=O)NC1CCN(Cc2ccccc2)CC1,0,40*,8,0,-7,10
Cc1ccc(NC2=CC(=O)CC(C)(C)C2)cc1Cl,3,-151,7,-92,-1,.
Cc1[nH]n(-c2ccc(F)cc2)c(=O)c1/C=N/c1sc2c(c1C#N)CCCC2,8,48*,11,1,8,23
O=C(Nc1cccnc1)c1ccc(CN2CCc3ccccc3C2)cc1,-4,51*,-14,-4,-9,34
O/N=C/c1ccc(OCc2ccccc2)c(Br)c1,.,2,.,1,.,.
O=C(c1cccc([N+](=O)[O-])c1)c1cc2ccccc2o1,5,16,21,1,-1,.
O=C(C[n+]1cc(-c2ccccc2)n2c1CCCCC2)c1ccc(Br)cc1,6,46*,-16,-1,-4,10
CC(C)(C)OC(=O)N1Cc2ccccc2C[C@H]1C(=O)O,6,40*,15,-2,3,68*
COC(=O)c1ccc(NC(=O)C2CCCN2S(=O)(=O)c2ccc(OC)cc2)cc1 (stereo not given),1,41*,-4,2,4,16
SMILES,SENP7 inh,SENP8 block-1,SENP6 block,SENP1 FRET inh,SENP8 block-2,SENP8 conf
O=[N+]([O-])c1ccc(N2CCCCC2)cc1NCCOc1ccccc1,-2,40*,-3,2,-10,20
C[C@@H]1CN(C(=O)c2nc3ccc(Cl)cn3c2CN2CCc3sccc3C2)C[C@H](C)O1,-4,43*,8,-11,4,21
COc1ccccc1NC(=O)CSC(N)=O,-4,46*,-10,2,-4,17
O=C(Nc1ccc(Cl)cc1C(=O)c1ccccn1)c1ccccc1,.,20,.,2,.,.
COC(=O)Cc1ccccc1NS(=O)(=O)c1ccc(C)cc1,.,13,.,3,.,.
O=C(CNc1ccc2c(c1)OCO2)N/N=C\c1cn(Cc2ccccc2)c2ccccc12,12,44*,-5,8,0,3
Cc1c(NC(=O)C(C)OC(=O)c2sc3ccccc3c2Cl)c(=O)n(-c2ccccc2)n1C (stereo not given),-2,9,-25,2,0,.
Cc1ccc(Sc2ccc(/C=N/O)cc2[N+](=O)[O-])cc1,4,42*,7,4,-13,17
COC(=O)C1CCN(c2ccc(C(N)=O)cc2[N+](=O)[O-])CC1,-2,34,-8,-1,-5,.
Cc1ccc(NNC(=O)Nc2ccc(Cl)cc2)nn1,5,48*,-1,2,-6,2
CCN(CC)C(=O)[C@H]1C[C@H](CC(=O)NC(C)(C)C)C(=O)N2CCc3c([nH]c4cc(CCC(=O)N(C)C)ccc34)[C@]12C,7,2,.,-1,.,.
O=C1c2cc([N+](=O)[O-])ccc2-c2cc(Cl)c(NC(=O)C(F)(F)F)cc21,.,6,.,2,.,.
O=[N+]([O-])c1cc([N+](=O)[O-])c2n[nH]c(-c3ccccc3)c2c1,5,35*,-11,6,6,8
CC1CCN(c2cc(N3CCOCC3)c([N+](=O)[O-])cc2F)CC1,1,41*,-24,10,0,23
CCNC(=O)NC(=O)C(C)Sc1nc2ccccc2n1CC(C)C (stereo not given),1,42*,-1,1,2,13
O=C(NCCNC(=O)c1ccc([N+](=O)[O-])cc1)c1ccncc1,-6,1,-1,-1,-5,.
Cc1ccc(NNC(=O)c2cc(C(C)(C)C)nn2Cc2ccccc2)cc1,8,39,5,1,13,.
CCOC(=O)c1ccc(N2C(=O)Cc3ccccc3C2=O)cc1,4,63*,28,-1,4,27*
Cc1ccc(NC(=O)CS(=O)CC(=O)NCCCc2ccccc2)cc1Cl (stereo not given),0,41*,-8,-1,-5,17
Cc1ccc([N+](=O)[O-])cc1S(=O)(=O)Nc1ccc(OCC(=O)N2CCOCC2)cc1,-1,13,-13,0,11,.
O=[N+]([O-])c1ccc(N/N=C/c2sc(N3CCOCC3)nc2-c2ccccc2)c(S(=O)(=O)Nc2ccccc2Cl)c1,.,46*,.,35,.,30
COCc1[nH][nH]c(=O)c1C=Nc1ccc(Cl)cc1,-1,48*,0,2,-5,17
N/C(=N\OC(=O)COc1ccc(Br)cc1Cl)c1ccncc1,.,15,.,0,.,.
O=C(NCc1ccccn1)[C@@H]1CCCN1C(=O)[C@@H]1CCCN1,.,18,.,1,.,.
O=C(Cn1cc([N+](=O)[O-])cn1)Nc1ccc(Cn2cc(Br)cn2)cc1,-6,40*,-12,1,-12,5

# Bioassay records: PubChem BioAssay, Sanford-Burnham Center for Chemical Genomics
